Assay results published in paper PMC6432617 (Chemical Science, 2019).
Values belong to the compound of their own block, whether it stands above or below them.

Tests used:
neutrophil granules = conditions: ref column Ref. of Table 1 ([5], [8], [9], [42], [60], [61], [65], [75]–[93]); cited from earlier work
[1] = Photophysical study: fluorescence spectra and quantum yields; type: physicochemical; conditions: for solvatochromism Δmaxλem: various solvents, 50 μM
[2] = system: zebrafish neutrophil granules; test: HAB labeling of live zebrafish embryos and larvae, confocal imaging; type: in vivo, zebrafish (Danio rerio)
Summary of the method: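 Wild-type AB or transgenic embryos/larvae (24 hpf to 6 dpf, 28.5 °C staging) were incubated 1 h in the dark at room temperature with probe at 10 μM in Volvic water, from a 10 mM DMSO stock; controls got 0.1% DMSO. For equilibrium imaging, larvae were anaesthetised (tricaine) and mounted in 1% low-melt agarose with probe. For diffusion imaging, larvae were washed and mounted probe-free. Confocal imaging was done at 23–26 °C: excitation 488 nm, emission 550–650 nm.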

myeloperoxidase = test: HAB labeling in myeloperoxidase knock-out; type: in vivo, zebrafish (Danio rerio); conditions: spotless mutant strain, equilibrium conditions
[3] = system: lymphocytes, monocytes, erythrocytes and thrombocytes (platelets); test: HAB labeling of other human blood cell populations; type: cell-based; conditions: 10 μM, same conditions as purified neutrophils
Summary of the method: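 PBMC were taken from the top layer of the Percoll gradient used for neutrophil purification. Live lymphocytes, erythrocytes, monocytes and thrombocytes were imaged by confocal fluorescence and DIC with probe at 10 μM, using the same settings as for the neutrophils.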

[4] = system: live primary human neutrophils; test: HAB labeling of live human primary neutrophils; type: cell-based; conditions: 10 μM
Summary of the method: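 Neutrophils were purified from human blood: plasma removal, dextran sedimentation of red cells, then a 51–42% Percoll gradient. Remaining red cells were cleared with CD235a beads. Cells went into RPMI/10 mM Hepes at 2 × 10^6 per mL and adhered 20 min at room temperature in glass-bottom dishes. Medium was replaced with probe at 1, 5 or 10 μM in RPMI/Hepes, followed by live confocal fluorescence and DIC imaging.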

zebrafish larvae [5] = test: Toxicity in live zebrafish larvae; type: in vivo, zebrafish (Danio rerio); conditions: up to 48 h incubation
[6] = log D7.4 partition coefficient, n-octanol / pH 7.4 PBS; type: physicochemical; conditions: from log D7.4 values
Summary of the method: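 Partition coefficients were measured between n-octanol and pH 7.4 phosphate-buffered saline at 20 °C, alongside reference chalcones.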

[7] = pKa prediction with ACD software; conditions: from predicted pKa 3.97
[8] = target: bovine serum albumin (BSA) (Bos taurus, UniProt P02769); test: Protein-dependent fluorogenesis: titration of HAB with BSA in TRIS buffer; type: binding
Summary of the method: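 Probe at 50 μM in Tris buffer (Tris·HCl 10 mM, pH 7.0, NaCl 100 mM, MgCl2 5 mM) was titrated with BSA. Emission spectra were recorded at 360 nm excitation over 0–1 mg mL−1 BSA and at 420 nm excitation over 1–10 mg mL−1. Fluorescence turn-on was taken at 420 nm excitation with 10 mg ml−1 BSA.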

Caenorhabditis elegans = test: HAB labeling of live Caenorhabditis elegans; conditions: in vivo
chemokine CXCL12a = conditions: 10 μM, zebrafish model ref [56]; cited from earlier work
zebrafish larvae [9] = test: Chalcone 18 alone in 72 hpf larvae, confocal imaging; type: in vivo, zebrafish (Danio rerio)

Sequence of bovine serum albumin (BSA) (P02769 25-607): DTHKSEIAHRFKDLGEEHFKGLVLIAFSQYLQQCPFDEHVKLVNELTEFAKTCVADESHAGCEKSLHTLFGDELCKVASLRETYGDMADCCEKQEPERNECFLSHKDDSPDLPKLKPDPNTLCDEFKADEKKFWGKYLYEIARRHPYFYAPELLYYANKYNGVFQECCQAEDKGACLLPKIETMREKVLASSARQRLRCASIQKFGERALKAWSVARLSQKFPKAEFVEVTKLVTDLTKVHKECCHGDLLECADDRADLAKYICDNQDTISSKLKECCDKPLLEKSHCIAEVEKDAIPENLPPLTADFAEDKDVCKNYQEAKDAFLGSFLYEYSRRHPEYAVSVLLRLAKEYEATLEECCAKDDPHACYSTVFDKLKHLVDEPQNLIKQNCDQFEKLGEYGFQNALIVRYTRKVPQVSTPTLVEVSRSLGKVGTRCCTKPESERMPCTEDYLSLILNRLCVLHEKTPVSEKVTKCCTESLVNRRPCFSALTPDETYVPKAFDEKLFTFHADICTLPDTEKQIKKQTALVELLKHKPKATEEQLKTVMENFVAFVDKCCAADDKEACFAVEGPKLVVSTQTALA

SMILES: COC(=O)c1ccccc1C1c2ccc(N)cc2Oc2cc(N)ccc21 [Dihydrorhodamine 123]
Histopermeability for live animal imaging (neutrophil granules): No (in vitro only)

solvatochromism Δmaxλem [1]: ~140 nm
SMILES: Nc1cccc2ccc(/C=C/C(=O)c3ccccc3)cc12 [Compound 6, (E)-3-(8-aminonaphthalen-2-yl)-1-phenylprop-2-en-1-one]

SMILES: CC1(C)Nc2cccc3c(N=Nc4ccc(N=Nc5ccccc5)c5ccccc45)ccc(c23)N1 [Sudan Black B]
Histopermeability for live animal imaging (neutrophil granules): No (FA fixation in vivo)

SMILES: Nc1cccc2c(=O)[nH][nH]c(=O)c12 [Luminol]
Histopermeability for live animal imaging (neutrophil granules): No (in vitro only)

SMILES: Nc1cccc2ccc(/C=C/C(=O)c3ccc(O)cc3)cc12 [HAB, (E)-3-(8-aminonaphthalen-2-yl)-1-(4-hydroxyphenyl)prop-2-en-1-one]
fold higher quantum yield than 5-amino regioisomer 12 ([1]; toluene): ca. 20 fold | solvatochromism Δmaxλem [1]: ~140 nm | compartment labeled within neutrophils ([2]; 10 μM, 72 hpf larvae, confocal plus DIC): co-localize with neutrophil granules | developmental stage at which labeling first appeared ([2]; 10 μM, 60 min, ventral tail of embryo): 32 hpf | co-localization with macrophages ([2]; 10 μM, Tg(mfap4:mCherry-F) 72 hpf larvae): did not co-localize | co-localization with neutrophils ([2]; 10 μM, Tg(mpx:GAL4/UAS-E1b:nsfB-mCherry) 72 hpf larvae): perfectly colocalized with all neutrophils | HAB labeling after or before formaldehyde fixation ([2]; 1 or 4% formaldehyde, two hours, room temperature): failed to detect HAB labeling | labeling in myeloperoxidase knock-out larvae (myeloperoxidase): qualitatively and quantitatively indistinguishable from wild-type larvae | labeling of lymphocytes, monocytes, erythrocytes and thrombocytes [3]: weakly to faintly labeled | labeling of activated neutrophils [4]: intense labeling of cells at the level of subcellular granular structures | labeling of non-activated neutrophils [4]: intense but diffuse fluorescent labeling | toxicity of HAB (zebrafish larvae [5]): absence of toxicity | fold more hydrophilic than 4′-deshydroxy congener 6 [6]: 2 fold | basicity, fold lower than that of acidotropic amines [7]: about 10^5 fold | bathochromic shift Δλem upon binding to BSA [8]: 133 nm | bathochromic shift Δλex upon binding to BSA [8]: 60 nm | fluorescence turn-on (FTO) upon binding to BSA ([8]; excitation 420 nm, BSA 10 mg ml^–1, HAB 50 μM): 21.5 | microscopic visualization in C. elegans (Caenorhabditis elegans): could not be microscopically visualized

cytopermeability (zebrafish larvae [9]; even at high concentration): not cytopermeable
SMILES: COc1cc(/C=C/C(=O)c2ccc(Cl)cc2)ccc1O [Compound 18, 4-hydroxy-3-methoxy-4′-chlorochalcone]
biological effects as inhibitor of CXCL12a (chemokine CXCL12a): moderate biological effects | fluorescent detection by GFP filters (chemokine CXCL12a): not fluorescently detected | type of staining (zebrafish larvae [9]; 100 μM, 72 hpf larvae): interstitial histological labeling | fluorescence of 18 alone in larvae (zebrafish larvae [9]; 100 μM, 72 hpf larvae, excitation 488 nm): green-yellow fluorescence
